Calls of active or inactive are those of the source. The calls are words filed in the database; no cut-off is given here.
Legend:
MDA-MB-231 = assay: Antiproliferative activity against human MDA-MB-231 cells assessed as reduction in cell viability incubated for 24 hrs by MTT assay; type: functional, cell-based; details: MDA-MB-231, 24 h
How it was run: (§1)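 Cells seeded at 3,500 per well in 10% FBS and left overnight, then exposed to test agent or vehicle in 5% FBS for 24 h. MTT added for 1 h, then medium swapped for DMSO and absorbance read at 560 nm. Viability given as percent of vehicle-treated control. Run in triplicate.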

LNCaP = assay: Antiproliferative activity against human LNCAP cells assessed as reduction in cell viability incubated for 24 hrs by MTT assay; type: functional, cell-based; how it was run: as §1
Pyruvate kinase PKM [1] = molecular target: T1, Pyruvate kinase PKM (Homo sapiens, UniProt P14618); assay: Binding affinity to PKM2 in human PC9 cells incubated for 1 hr by ABPP-SILAC assay; type: cell-based
How it was run: (§2)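 PC-9 cells passaged at least six times in SILAC DMEM with 10% dialyzed FBS plus 100 µg/mL light or 13C/15N-labeled Arg/Lys. Heavy cells got ABPP probe (1 µM) and light cells DMSO, 1 h at 37 °C. Cells mixed 1:1, sonicated, spun at 100,000g, protein normalized to 1 mg/mL. Click biotin-azide, streptavidin bead pulldown 16 h at 4 °C, SDS-PAGE, on-bead trypsin digestion, LC-MS/MS.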

[2] = molecular target: L-lactate dehydrogenase A chain (Homo sapiens) (UniProt P00338); assay: Binding affinity to LDHA in human PC9 cells incubated for 1 hr by ABPP-SILAC assay; type: cell-based; how it was run: as §2
[3] = molecular target: T2, Malate dehydrogenase, mitochondrial (Homo sapiens) (UniProt P40926); assay: Binding affinity to MDHM in human PC9 cells incubated for 1 hr by ABPP-SILAC assay; type: cell-based; how it was run: as §2
T2 sequence (whole entry): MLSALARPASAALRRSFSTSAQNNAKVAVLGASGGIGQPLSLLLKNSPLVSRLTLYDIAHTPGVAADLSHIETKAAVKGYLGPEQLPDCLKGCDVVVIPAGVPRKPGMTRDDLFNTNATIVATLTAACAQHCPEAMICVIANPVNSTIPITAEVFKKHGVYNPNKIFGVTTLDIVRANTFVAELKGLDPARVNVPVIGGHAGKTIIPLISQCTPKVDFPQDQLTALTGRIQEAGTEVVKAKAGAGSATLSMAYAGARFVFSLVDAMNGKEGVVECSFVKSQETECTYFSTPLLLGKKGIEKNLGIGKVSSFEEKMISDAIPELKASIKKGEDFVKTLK

[4] = molecular target: T3, ATP-citrate synthase (Homo sapiens) (UniProt P53396); assay: Binding affinity to ACYL in human PC9 cells incubated for 1 hr by ABPP-SILAC assay; type: cell-based; how it was run: as §2
T3 sequence (whole entry): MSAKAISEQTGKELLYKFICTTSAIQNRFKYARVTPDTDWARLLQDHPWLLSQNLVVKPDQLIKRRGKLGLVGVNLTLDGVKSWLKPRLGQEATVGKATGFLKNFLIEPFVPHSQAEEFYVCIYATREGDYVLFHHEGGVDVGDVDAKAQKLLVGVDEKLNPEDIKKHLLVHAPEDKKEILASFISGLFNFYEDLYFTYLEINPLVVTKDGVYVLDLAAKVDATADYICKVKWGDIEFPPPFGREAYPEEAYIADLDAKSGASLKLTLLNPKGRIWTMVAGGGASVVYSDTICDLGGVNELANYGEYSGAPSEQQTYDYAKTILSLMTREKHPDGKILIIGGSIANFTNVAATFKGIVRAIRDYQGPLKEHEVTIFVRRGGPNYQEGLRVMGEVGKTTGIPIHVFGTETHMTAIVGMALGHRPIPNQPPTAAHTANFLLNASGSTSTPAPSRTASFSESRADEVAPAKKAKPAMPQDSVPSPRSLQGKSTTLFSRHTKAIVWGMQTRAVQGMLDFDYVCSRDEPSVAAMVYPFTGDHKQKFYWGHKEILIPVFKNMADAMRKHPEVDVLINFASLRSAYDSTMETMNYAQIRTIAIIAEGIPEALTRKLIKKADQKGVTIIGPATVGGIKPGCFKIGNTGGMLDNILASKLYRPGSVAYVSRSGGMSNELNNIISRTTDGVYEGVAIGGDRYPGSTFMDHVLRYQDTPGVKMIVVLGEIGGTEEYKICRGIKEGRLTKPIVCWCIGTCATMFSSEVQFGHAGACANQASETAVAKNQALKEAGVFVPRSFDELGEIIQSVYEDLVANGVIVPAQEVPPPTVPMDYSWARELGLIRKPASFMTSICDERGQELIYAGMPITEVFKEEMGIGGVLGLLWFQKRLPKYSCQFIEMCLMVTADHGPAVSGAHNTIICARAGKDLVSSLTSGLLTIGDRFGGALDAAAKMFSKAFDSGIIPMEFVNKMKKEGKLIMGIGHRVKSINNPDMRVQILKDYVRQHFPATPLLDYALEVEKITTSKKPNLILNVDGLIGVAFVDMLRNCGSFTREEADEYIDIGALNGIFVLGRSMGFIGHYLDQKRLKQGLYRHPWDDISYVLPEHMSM

Pyruvate kinase PKM [5] = molecular target: T1, Pyruvate kinase PKM; assay: Inhibition of recombinant human PKM2 expressed in Escherichia coli at 0.125 to 0.5 uM using PEP as substrate incubated for 20 mins by OxiRed probe-based colorimetric assay relative to control
How it was run: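 Recombinant PKM1 or PKM2 incubated with compound at room temperature for 20 min. Remaining activity measured by the same colorimetric kit: PEP + […], PK then pyruvate oxidase, H2O2 read-out. n = 3.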

Pyruvate kinase PKM [6] = molecular target: T1, Pyruvate kinase PKM; assay: Inhibition of PKM2 in human PC9 cells assessed as down regulation of EGFR expression incubated for 24 hrs by Western blot analysis; type: cell-based
How it was run: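 PC-9 cells seeded at 5 × 10^5 cells/mL; after 24 h given 0–1 µM compound or DMSO for 24 h. Lysates run on 10% SDS-PAGE, transferred to nitrocellulose, probed for PKM2, EGFR, p-STAT3, STAT3, p-β-catenin, β-catenin and β-actin with HRP secondaries, ECL detection.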

Mus musculus = assay: In vivo inhibition of PKM2 in human PC9 cells xenografted in athymic nude mouse assessed as reduction in PKM2 expression at 10 mg/kg, ip administered once daily for 25 days measured post-last dose by Western blot analysis; type: functional, organism-based
How it was run: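 Tumors from PC-9 xenograft nude mice given 10 mg/kg i.p. daily or vehicle for 25 days (n = 8 per group) were lysed for Western blots of PKM2, EGFR, Stat3 and β-catenin. Bands quantified by ImageJ and normalized to GAPDH.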

Pyruvate kinase PKM [7] = molecular target: T1, Pyruvate kinase PKM; assay: Binding affinity to recombinant human N-terminal His6-tagged PKM2 expressed in Escherichia coli BL21 (DE3) assessed as Cys317-adduct formation by NanoLC-MS/MS analysis
How it was run: (§3)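 In-house His-tag PKM2 from E. coli BL21(DE3), purified by Ni-NTA then Superdex 200, treated with compound. Reduced with 30 mM DTT at 37 °C for 1 h, alkylated with 30 mM iodoacetamide for 1 h in the dark, trypsin 1:30 w/w overnight at 37 °C. Digests from 6 experiments pooled, 48 nanoLC-MS/MS runs in data-dependent mode, Orbitrap MS1.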

Pyruvate kinase PKM [8] = molecular target: T1, Pyruvate kinase PKM; assay: Binding affinity to recombinant human N-terminal His6-tagged PKM2 expressed in Escherichia coli BL21 (DE3) assessed as Cys326-adduct formation by NanoLC-MS/MS analysis; how it was run: as §3

T1 sequence (P14618 2-531 limits assumed): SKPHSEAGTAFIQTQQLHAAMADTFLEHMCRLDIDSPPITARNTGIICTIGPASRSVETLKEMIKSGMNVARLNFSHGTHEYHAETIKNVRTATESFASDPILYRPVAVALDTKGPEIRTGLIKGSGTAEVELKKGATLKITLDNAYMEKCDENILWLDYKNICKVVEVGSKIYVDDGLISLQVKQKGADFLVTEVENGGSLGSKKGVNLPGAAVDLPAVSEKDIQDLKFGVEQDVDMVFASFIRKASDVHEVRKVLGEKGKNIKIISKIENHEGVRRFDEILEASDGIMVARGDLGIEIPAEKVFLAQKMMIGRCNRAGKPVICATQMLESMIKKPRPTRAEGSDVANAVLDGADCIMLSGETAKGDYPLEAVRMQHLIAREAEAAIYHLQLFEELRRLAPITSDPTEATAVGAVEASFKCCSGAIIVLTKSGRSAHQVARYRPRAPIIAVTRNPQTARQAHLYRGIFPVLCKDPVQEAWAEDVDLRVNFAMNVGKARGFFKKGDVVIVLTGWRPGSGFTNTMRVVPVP

C#CC(=O)Nc1ccc(-n2nc(CCC(=O)NC)cc2-c2ccc(-c3ccc(C(F)(F)F)cc3)cc2)cc1
IC50 (MDA-MB-231): 100 nM | IC50 (LNCaP): > 2000 nM | Activity (Pyruvate kinase PKM [1]): Active | Activity [2]: Active | Activity [3]: Active | Activity [4]: Active | inhibition (Pyruvate kinase PKM [5]): 30% | inhibition (Pyruvate kinase PKM [6]): Dose-dependent effect | inhibition (Mus musculus): Active | Activity (Pyruvate kinase PKM [7]): Active | Activity (Pyruvate kinase PKM [8]): Active
